The results in this text go back to paper PMC10938441 (ACS Omega, 2024).

The nature of data set [1]: Cytotoxicity, MTT reduction assay in HepG2 cells. Particulars: human, HepG2 cells, CC50 (HepG2). Type of data set: cell-based. Summed up: (§1)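 HepG2 cells grown at 37 °C, 5% CO2 in DMEM with streptomycin (40 mg/L) and 10% heat-inactivated FBS. Seeded at 1 × 10^3 cells/well, then exposed to serial dilutions of test compound for 72 h, each concentration in triplicate. MTT added for 4 h; formazan dissolved in isopropanol, read at OD570. Viability expressed as % of vehicle control; CC50 fitted from % viability vs log concentration.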

Data set [2] in a line: Cytotoxicity, methylene blue staining in Calu-3 cells. In kind it is cell-based. As to conditions: human, Calu-3 cell monolayers. The essentials: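 Calu-3 monolayers (2 × 10^4 cells/well) exposed to test compound at several concentrations for 72 h at 37 °C, 5% CO2, triplicate per concentration. Cells PBS-washed, then fixed and stained 1 h at 37 °C with HBSS + 1.25% glutaraldehyde + 0.6% methylene blue. Rinsed with water; dye eluted 15 min at room temperature (50% ethanol, 49% PBS, 1% acetic acid); A660 read. CC50 fitted from % viability vs log concentration.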

For data set [3], the system named is SARS-CoV-2. Type of data set: cell-based, SARS-CoV-2 B.1 lineage. Particulars: correlation between anti-SARS-CoV-2 activity (EC50) and HepG2 cytotoxicity (CC50).
The subject of data set [4] is HepG2 cell lines. The data set can be described thus: Cytotoxicity, MTT reduction assay in HepG2 cells. Type of data set: cell-based. Particulars: read-out: CC50 (HepG2), 72 h. The essentials:
as §1
On the technique in general: Formazan colour is commonly taken as a measure of viable cells.

As usually defined, the CC50 is the concentration giving 50% cytotoxicity.

Turning to `Cc1c(-c2ccc(-c3ccccc3F)cc2)nc2ccc(F)cc2c1C(=O)O` [brequinar], the CC50 at 72 h was 17 ± 4 µM in data set [1] and 48 ± 2 µM in data set [2].

As to `CC(C)=CCC1=C(O)C(=O)c2ccccc2C1=O` [lapachol], the values for the CC50 at 72 h in data set [1] and in data set [2] were 71 ± 9 µM and 67 ± 2 µM, respectively. In data set [3], this molecule returned a selectivity index of 47 ± 7.

For the molecule `C/C(O)=C(\C#N)C(=O)Nc1ccc(C(F)(F)F)cc1` [teriflunomide], the CC50 at 72 h was found to be 164 µM in data set [1] and 59 ± 2 µM in data set [2]. The CC50 in data set [4] was 160 ± 20 µM.
